Source: ChEMBL document CHEMBL1914423, “New imidazo[2,1-b]thiazole derivatives: synthesis, in vitro anticancer evaluation, and in silico studies” (Eur J Med Chem, 2011)

Assays:
[1] = tested on: LOX IMVI; test: Antiproliferative activity against human LOXIMVI cells after 48 hrs by MTT assay; type: functional, cell-based
[2] = tested on: Malme-3M; test: Antiproliferative activity against human MALME-3M cells after 48 hrs by MTT assay; type: functional, cell-based
[3] = tested on: M14; test: Antiproliferative activity against human M14 cells after 48 hrs by MTT assay; type: functional, cell-based; settings: M14, 48 h
[4] = tested on: MDA-MB-435; test: Antiproliferative activity against human MDA-MB-435 cells after 48 hrs by MTT assay; type: functional, cell-based; settings: MDA-MB-435, 48 h
[5] = tested on: SK-MEL-28; test: Antiproliferative activity against human SK-MEL-28 cells after 48 hrs by MTT assay; type: functional, cell-based; settings: SK-MEL-28, 48 h
[6] = tested on: SK-MEL-5; test: Antiproliferative activity against human SK-MEL-5 cells after 48 hrs by MTT assay; type: functional, cell-based; settings: SK-MEL-5, 48 h
[7] = tested on: UACC-257; test: Antiproliferative activity against human UACC257 cells after 48 hrs by MTT assay; type: functional, cell-based; settings: UACC-257, 48 h
[8] = tested on: SK-OV-3; test: Anticancer activity against human SKOV3 cells after 48 hrs by SRB assay; type: functional; settings: SK-OV-3, 48 h
[9] = tested on: 786-0; test: Anticancer activity against human 786-0 cells after 48 hrs by SRB assay; type: functional; settings: 786-0, 48 h
Summary of the method: (§1)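 NCI five-dose screen. Cells in RPMI 1640 with 5% FBS and 2 mM L-glutamine, seeded at 5000–40,000 cells/well according to doubling time, then pre-incubated 24 h at 37 °C in 5% CO2. Drugs dissolved in DMSO, five concentrations by 10-fold or 1/2-log dilution. Cells fixed with TCA, SRB-stained, A515 read. IC50 solved from [(Ti−Tz)/(C−Tz)]×100 = 50.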

[10] = tested on: BT-549; test: Anticancer activity against human BT549 cells after 48 hrs by SRB assay; type: functional; settings: BT-549, 48 h; summary of the method: as §1
[11] = tested on: SK-MEL-2; test: Antiproliferative activity against human SK-MEL-2 cells after 48 hrs by MTT assay; type: functional, cell-based; settings: SK-MEL-2, 48 h
[12] = read-out: LC50 (the source's name)

How did the IC50 [1] turn out when `O=C(NCCNc1nccc(-c2c(-c3cccc(O)c3)nc3sccn23)n1)c1ccccc1O` was run?
The IC50 was 2650 nM.

What about the IC50 [2] of the same molecule?
The IC50 was 152 nM.

And the IC50 [3]?
The IC50 was 335 nM.

What about the IC50 [4] of the same molecule?
Its IC50 is 433 nM.

What about the IC50 [5] of the same molecule?
Its IC50 is 683 nM.

What about the IC50 [6] of the same molecule?
Its IC50 is 1220 nM.

What about the IC50 [7] of the same molecule?
The IC50 was 651 nM.

What about the GI50 [8] of the same molecule?
Its GI50 is 4310 nM.

What about the TGI [8] of the same molecule?
The TGI was 39700 nM.

What about the CC50 [8, 12] of the same molecule?
Its CC50 is over 100000 nM.

And the GI50 [9]?
The GI50 was 6250 nM.

And the TGI [9]?
The TGI was 43100 nM.

And the CC50 [9, 12]?
Its CC50 is over 100000 nM.

And the GI50 [10]?
The GI50 was 4740 nM.

What about the TGI [10] of the same molecule?
The TGI was 34900 nM.

What about the CC50 [10, 12] of the same molecule?
Its CC50 is over 100000 nM.

Which IC50 [1] does the source give for `O=C(NCCNc1nccc(-c2c(-c3cccc(O)c3)nc3sccn23)n1)c1ccccc1` here?
The IC50 was 3220 nM.

And the IC50 [2]?
Its IC50 is 205 nM.

What about the IC50 [3] of the same molecule?
The IC50 was 434 nM.

What about the IC50 [4] of the same molecule?
Its IC50 is 578 nM.

What about the IC50 [11] of the same molecule?
The IC50 was 2940 nM.

What about the IC50 [5] of the same molecule?
Its IC50 is 336 nM.

And the IC50 [6]?
The IC50 was 4150 nM.

What about the IC50 [7] of the same molecule?
Its IC50 is 489 nM.
